# Calls of active or inactive are those of the source. The calls are words filed in the database; no cut-off is given here.
# How the values were obtained:
# [1] = tested on: Mus musculus; test: Cognition enhancing effect in C57BL/6 mouse model of scopolamine-induced amnesia assessed as increase in […] percentage at 30 mg/kg, po administered for 5 days and measured on day 5 after 30 mins of scopolamine stimulation by Y-maze test; format: functional, organism-based
# In short: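 Male C57BL/6N mice given 30 mg/kg/day compound in saline by gavage for 5 days. Scopolamine 2 mg/kg in saline given i.p. 30 min before testing on the last day. Mice handled daily for 7 days beforehand. Free exploration of a three-arm Y-maze for 10 min, with entries scored manually (all four paws). Alternation = consecutive entries into three different arms.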
# [2] = target: T1, Nuclear factor erythroid 2-related factor 2 (Mus musculus) (UniProt Q60795); test: Activation of NRF2 in mouse BV2 cells assessed as increase in HO1 mRNA level at 0.1 to 10 uM incubated for 8 hrs by qRT-PCR analysis; format: cell-based
# T1 sequence (whole entry): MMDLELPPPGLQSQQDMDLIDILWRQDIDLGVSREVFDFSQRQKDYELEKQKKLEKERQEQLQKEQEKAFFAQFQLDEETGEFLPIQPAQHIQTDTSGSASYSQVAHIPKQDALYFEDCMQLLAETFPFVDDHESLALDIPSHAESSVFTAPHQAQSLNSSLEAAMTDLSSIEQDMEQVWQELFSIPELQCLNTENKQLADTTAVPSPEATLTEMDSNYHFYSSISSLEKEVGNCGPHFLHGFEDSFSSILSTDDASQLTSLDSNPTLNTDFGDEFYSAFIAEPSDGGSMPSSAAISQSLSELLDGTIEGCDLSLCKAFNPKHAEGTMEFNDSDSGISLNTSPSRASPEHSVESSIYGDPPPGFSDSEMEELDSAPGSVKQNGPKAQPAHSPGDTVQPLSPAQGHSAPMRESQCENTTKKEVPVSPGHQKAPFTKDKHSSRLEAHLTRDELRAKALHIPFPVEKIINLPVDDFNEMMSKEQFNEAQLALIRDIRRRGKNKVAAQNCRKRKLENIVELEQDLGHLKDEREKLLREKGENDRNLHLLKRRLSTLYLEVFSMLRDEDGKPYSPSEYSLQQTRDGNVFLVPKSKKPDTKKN
# In short: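 BV-2 microglia grown in RPMI 1640 with 10% FBS, 2.05 mM L-glutamine and penicillin-streptomycin at 37 °C, 5% CO2. Cells exposed to a range of compound concentrations for 8 h. Ho-1 or Gclm mRNA measured by qRT-PCR and expressed relative to untreated control. Means ± SEM, one-way ANOVA with Dunnett's test.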
# [3] = target: T1, Nuclear factor erythroid 2-related factor 2 (Mus musculus); test: Activation of NRF2 in mouse BV2 cells assessed as increase in GCLM protein expression at 10 uM incubated for 12 hrs by Western blot analysis; format: cell-based
# In short: (§1)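 BV-2 cells washed in ice-cold PBS and lysed on ice for 40 min in RIPA buffer with protease inhibitors. Nuclear fractions prepared separately. 10 μg protein run on SDS-PAGE and blotted to PVDF. Membranes blocked in 5% skim milk/TBST and probed overnight at 4 °C for Nrf2, HO-1, GCLM or SOD1. HRP secondary with ECL detection. Band densities normalised to Lamin B1 or β-actin.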
# [4] = target: T1, Nuclear factor erythroid 2-related factor 2 (Mus musculus); test: Activation of NRF2 in mouse BV2 cells assessed as increase in total NRF2 level at 0.1 to 10 uM incubated for 6 hrs by Western blot analysis; format: cell-based; in short: as §1
# [5] = target: CYP2C19 (Homo sapiens, UniProt P33261); test: Inhibition of CYP2C19 (unknown origin) assessed as remaining activity relative to control; format: ADME
# Sequence of CYP2C19 (P33261 whole entry): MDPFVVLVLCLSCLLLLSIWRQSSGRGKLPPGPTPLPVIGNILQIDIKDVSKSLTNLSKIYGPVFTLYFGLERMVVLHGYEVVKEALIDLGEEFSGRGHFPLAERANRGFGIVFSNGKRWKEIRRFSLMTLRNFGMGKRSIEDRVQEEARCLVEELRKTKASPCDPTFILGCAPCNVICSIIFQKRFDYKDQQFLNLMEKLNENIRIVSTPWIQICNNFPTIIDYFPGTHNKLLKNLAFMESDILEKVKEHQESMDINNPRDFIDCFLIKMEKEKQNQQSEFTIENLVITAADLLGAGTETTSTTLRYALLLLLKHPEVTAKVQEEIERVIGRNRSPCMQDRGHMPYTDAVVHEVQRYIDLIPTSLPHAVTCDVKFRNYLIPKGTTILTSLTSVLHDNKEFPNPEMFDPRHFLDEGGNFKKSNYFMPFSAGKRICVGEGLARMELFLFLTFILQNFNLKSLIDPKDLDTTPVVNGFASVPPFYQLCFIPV
# [6] = target: T1, Nuclear factor erythroid 2-related factor 2 (Mus musculus); test: Activation of NRF2 in mouse BV2 cells upregulation of SOD1 protein expression incubated for 6 hrs by Western blot analysis; format: cell-based; in short: as §1
smiles,measurement,setting,value
CN1CCN(C(=O)COc2ccc(C(=O)/C=C/c3ccccc3C(F)(F)F)cc2)CC1.Cl,Activity,[1],Active
same,Activity,[2],Active
same,fold change (FC),[3],> 15
same,Activity,[4],Active
same,activity,[5],79.3%
same,Activity,[6],Dose-dependent effect

# From ChEMBL document CHEMBL4312006, “A novel chalcone derivative as Nrf2 activator attenuates learning and memory impairment in a scopolamine-induced mouse model” (Eur J Med Chem, 2020)
